Measurements gathered from unrelated publications.
Lines come from different studies, so protocols differ.
Target: 5-hydroxytryptamine receptor 3A (HTR3A, Homo sapiens, UniProt P46098)
Tested at: 10 µM
Sequence (P46098 24-478, as in one of the studies): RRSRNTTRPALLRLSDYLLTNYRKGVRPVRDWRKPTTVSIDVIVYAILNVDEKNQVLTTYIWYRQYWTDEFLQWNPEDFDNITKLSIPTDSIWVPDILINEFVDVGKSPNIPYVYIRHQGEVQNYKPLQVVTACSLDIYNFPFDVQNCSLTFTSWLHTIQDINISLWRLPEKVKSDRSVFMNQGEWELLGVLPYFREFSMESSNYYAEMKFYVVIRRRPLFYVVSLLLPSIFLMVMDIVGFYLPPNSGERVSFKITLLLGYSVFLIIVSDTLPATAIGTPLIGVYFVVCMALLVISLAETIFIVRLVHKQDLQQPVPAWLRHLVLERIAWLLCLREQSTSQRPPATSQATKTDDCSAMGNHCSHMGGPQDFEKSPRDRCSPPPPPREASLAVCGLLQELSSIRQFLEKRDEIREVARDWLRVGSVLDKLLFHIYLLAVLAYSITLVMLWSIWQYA

For `CC(C)N1CCC[C@H]1CNC(=O)c1cn(C2CCCC2)c(=O)c2c1c1ccccc1n2C`, the inhibition was -4% (ligand displacement; radioligand).
With `Cn1cncc1[C@@](O)(COc1ccc(C#N)cc1-c1ccc(OC(F)(F)F)cc1)c1ccc(C#N)cc1` the inhibition was -0.62% (cell-free assay).
`COc1cc2c3c(c1OC)-c1cc4c(cc1CC3N(C)CC2)OCO4` (racemic) gave an inhibition of 44.6% (ligand displacement; radioligand).
With `CCN(CC)CCCC[C@H](NC(=O)[C@H](CC(C)C)NC(=O)[C@H](C)NC(=O)[C@H](Cc1ccccc1)NC(=O)c1ccc(C(C)(C)C)cc1)C(=O)N[C@@H](CO)C(=O)OC` the inhibition was -21% (ligand displacement; radioligand).
With `Clc1ccc2c(C3CCN(CCc4c[nH]c5ccccc45)CC3)c[nH]c2c1` the inhibition was 38% (ligand displacement; radioligand).
`c1ccc(C(NCCNC(c2ccccc2)c2ccccc2)c2ccccc2)cc1` has an inhibition of -16% (cell-free assay).
`COc1ccc(N=Nc2ccc3[nH]cc(CCN(C)C)c3c2)cc1` has an inhibition of < 50% (ligand displacement; radioligand).
The inhibition of `Cc1c(N2CCNCC2)nc2ccc(Br)cc2c1C(=O)NC[C@H](CCC(=O)O)c1ccccc1Cl` is reported as 86% (cell-free assay).
`CC(C)Cn1cnc2c(N)nc3ccccc3c21` has an inhibition of 8% (ligand displacement; radioligand).
`C[C@H](C(=O)N[C@H]1COc2ccccc2[C@@H]1S(C)(=O)=O)c1ccc(F)cc1` gave an inhibition of 6% (cell-free assay).
With `Nc1ncc(-c2nc(N3CCOCC3)nc(N3CCOCC3)n2)c(C(F)F)n1` the remaining signal was 100% (cell-free assay).
